Assay [1] addresses Protein arginine N-methyltransferase 1 (Homo sapiens, UniProt Q99873). Description: Inhibition of recombinant human His-tagged PRMT1 expressed in Escherichia coli BL21 (DE3) using biotin-labeled histone H4-20 as substrate incubated for 8 mins in presence of [3H]-SAM cofactor by scintillation proximity assay. Background: Scintillation proximity formats need no separation of bound from free tracer.

Assay [2] concerns the target Protein arginine N-methyltransferase 3 (Homo sapiens, UniProt O60678). Briefly: Inhibition of recombinant human His-tagged PRMT3 expressed in Escherichia coli BL21 (DE3) using biotin-labeled SMD1 as substrate incubated for 10 mins in presence of [3H]-SAM cofactor by scintillation proximity assay. In a few lines:
(§1)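 The inhibitor was serially diluted and added to the enzyme, [3H]-SAM and substrate mixture, and methylated substrate was quantified by scintillation proximity assay. Reactions were held at initial rate, with yield under 10% and substrate near Km. PRMT3, PRMT8 and G9a were His-tagged human proteins, and PRMT7 was GST-tagged, all expressed in E. coli and affinity-purified.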

Assay [3] has as its target T1, Histone-arginine methyltransferase CARM1 (Homo sapiens, UniProt Q86X55).
T1 sequence (Q86X55 whole entry): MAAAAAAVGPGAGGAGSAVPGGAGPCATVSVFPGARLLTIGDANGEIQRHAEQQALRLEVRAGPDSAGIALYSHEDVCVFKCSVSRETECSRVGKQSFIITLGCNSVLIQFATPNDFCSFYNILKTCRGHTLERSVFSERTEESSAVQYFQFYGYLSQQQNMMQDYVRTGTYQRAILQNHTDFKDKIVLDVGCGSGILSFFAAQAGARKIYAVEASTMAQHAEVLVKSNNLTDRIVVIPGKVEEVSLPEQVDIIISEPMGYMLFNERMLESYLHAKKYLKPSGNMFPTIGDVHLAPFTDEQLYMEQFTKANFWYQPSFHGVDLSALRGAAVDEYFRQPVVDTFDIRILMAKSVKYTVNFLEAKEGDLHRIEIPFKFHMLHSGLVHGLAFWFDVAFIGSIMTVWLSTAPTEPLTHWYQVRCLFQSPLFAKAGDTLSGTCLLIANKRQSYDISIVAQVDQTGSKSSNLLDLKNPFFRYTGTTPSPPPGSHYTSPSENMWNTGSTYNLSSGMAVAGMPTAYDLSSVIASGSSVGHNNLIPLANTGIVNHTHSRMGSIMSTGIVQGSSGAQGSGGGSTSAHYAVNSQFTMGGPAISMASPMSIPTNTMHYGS
Briefly: Inhibition of recombinant GST-tagged CARM1 (unknown origin) expressed in Escherichia coli using […] incubated for 120 mins in presence of [3H]-SAM cofactor by radioactive filter plate assay.

In assay [4] the target is PRMT5/MEP50 complex (Homo sapiens, UniProt O14744). Description: Inhibition of PRMT5/MEP50 (unknown origin) using biotin-labeled histone H4-20 peptide as substrate incubated for 8 mins in presence of [3H]-SAM cofactor by scintillation proximity assay. The format is protein-complex assay. The method, boiled down: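 Part of a methyltransferase selectivity panel. Test compound was serially diluted into a mixture of enzyme, [3H]-SAM cofactor and substrate. Methylated substrate was quantified by scintillation proximity assay. Reactions were held at initial-rate conditions with substrate turnover under 10%, and substrate concentrations were near Km.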
Sequence of PRMT5/MEP50 complex (O14744 whole entry): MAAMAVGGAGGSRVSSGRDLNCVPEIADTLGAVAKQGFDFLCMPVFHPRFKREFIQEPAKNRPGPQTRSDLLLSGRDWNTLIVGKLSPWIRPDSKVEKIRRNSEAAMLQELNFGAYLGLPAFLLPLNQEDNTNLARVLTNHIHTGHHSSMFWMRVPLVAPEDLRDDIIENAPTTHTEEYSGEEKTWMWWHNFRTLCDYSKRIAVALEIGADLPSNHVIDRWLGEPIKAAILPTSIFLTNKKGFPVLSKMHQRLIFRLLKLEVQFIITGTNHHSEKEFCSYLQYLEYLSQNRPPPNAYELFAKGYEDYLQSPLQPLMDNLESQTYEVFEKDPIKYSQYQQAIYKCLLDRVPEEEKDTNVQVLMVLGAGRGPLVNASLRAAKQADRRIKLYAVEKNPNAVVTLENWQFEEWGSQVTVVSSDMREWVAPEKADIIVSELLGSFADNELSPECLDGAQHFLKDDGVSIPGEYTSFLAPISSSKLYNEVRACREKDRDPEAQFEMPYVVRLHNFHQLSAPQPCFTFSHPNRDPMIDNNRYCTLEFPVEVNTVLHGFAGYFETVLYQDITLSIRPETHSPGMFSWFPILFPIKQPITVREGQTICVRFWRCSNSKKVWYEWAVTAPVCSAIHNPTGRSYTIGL
Sequence of PRMT5/MEP50 complex (Q9BQA1 whole entry, further chain): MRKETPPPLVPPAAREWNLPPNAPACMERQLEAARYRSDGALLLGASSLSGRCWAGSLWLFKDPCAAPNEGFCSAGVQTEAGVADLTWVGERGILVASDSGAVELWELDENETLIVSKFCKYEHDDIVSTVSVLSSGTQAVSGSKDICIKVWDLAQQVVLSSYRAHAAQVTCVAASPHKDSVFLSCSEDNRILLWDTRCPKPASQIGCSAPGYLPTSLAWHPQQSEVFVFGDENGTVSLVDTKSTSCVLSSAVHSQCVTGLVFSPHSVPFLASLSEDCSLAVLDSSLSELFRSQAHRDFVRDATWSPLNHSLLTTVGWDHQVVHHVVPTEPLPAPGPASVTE

In assay [5] the target is PRMT5/MEP50 complex (Homo sapiens) (UniProt O14744+Q9BQA1). Description: Inhibition of PRMT5/MEP50 (unknown origin) assessed as residual activity at 10 uM using biotin-labeled histone H4-20 peptide as substrate incubated for 8 mins in presence of [3H]-SAM cofactor by scintillation proximity assay relative to control. It counts as protein-complex assay. The method, boiled down:
(§2)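 Single-point profiling used 10 μM inhibitor added to the enzyme, [3H]-SAM and substrate mixture. Methylated substrate was quantified by scintillation proximity assay. Reactions were held at initial rate, with yield under 10% and substrate near Km. Enzyme, [3H]-SAM and substrate final levels are given in the supplement.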

Assay [6] concerns the target Protein arginine N-methyltransferase 6 (Homo sapiens, UniProt Q96LA8). Briefly: Inhibition of PRMT6 (unknown origin) assessed as residual activity at 10 uM using biotin-labeled SMD1 as substrate incubated for 30 mins in presence of [3H]-SAM cofactor by scintillation proximity assay relative to control. The method, boiled down: as §2
The target of assay [7] is T2, Protein arginine N-methyltransferase 7 (Homo sapiens, UniProt Q9NVM4).
T2 sequence (Q9NVM4 whole entry): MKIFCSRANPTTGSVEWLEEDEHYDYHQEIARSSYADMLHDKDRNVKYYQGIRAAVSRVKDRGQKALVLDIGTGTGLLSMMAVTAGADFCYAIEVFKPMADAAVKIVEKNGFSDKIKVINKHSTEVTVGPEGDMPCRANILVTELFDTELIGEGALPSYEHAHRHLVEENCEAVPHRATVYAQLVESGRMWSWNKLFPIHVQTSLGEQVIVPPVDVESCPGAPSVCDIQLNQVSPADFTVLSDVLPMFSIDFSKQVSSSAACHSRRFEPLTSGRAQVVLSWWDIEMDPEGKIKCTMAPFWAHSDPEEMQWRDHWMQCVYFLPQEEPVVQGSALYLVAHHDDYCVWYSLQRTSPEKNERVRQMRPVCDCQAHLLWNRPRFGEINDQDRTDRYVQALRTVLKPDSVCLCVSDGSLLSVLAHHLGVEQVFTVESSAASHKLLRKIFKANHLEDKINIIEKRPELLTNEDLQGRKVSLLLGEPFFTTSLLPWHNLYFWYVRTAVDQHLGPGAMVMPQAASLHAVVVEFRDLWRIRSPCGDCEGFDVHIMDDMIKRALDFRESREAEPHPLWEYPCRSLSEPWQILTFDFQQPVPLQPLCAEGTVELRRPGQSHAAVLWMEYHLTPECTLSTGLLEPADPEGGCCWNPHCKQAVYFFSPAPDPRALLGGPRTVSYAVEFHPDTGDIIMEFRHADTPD
Briefly: Inhibition of recombinant GST-tagged PRMT7 (unknown origin) expressed in Escherichia coli using biotin-labeled SMD1 as substrate incubated for 120 mins in presence of [3H]-SAM cofactor by scintillation proximity assay. The method, boiled down:
as §1

The target of assay [8] is T3, Protein arginine N-methyltransferase 7 (Homo sapiens) (UniProt Q9NVM4).
T3 sequence (whole entry): T2 sequence (Q9NVM4 whole entry)
Description: Inhibition of recombinant GST-tagged PRMT7 (unknown origin) expressed in Escherichia coli assessed as residual activity at 10 uM using biotin-labeled SMD1 as substrate incubated for 120 mins in presence of [3H]-SAM cofactor by scintillation proximity assay relative to control. In a few lines: as §2

Assay [9] has as its system MEG-01. Briefly: Antiproliferative activity against human MEG-01 cells assessed as inhibition of cell growth measured after 72 hrs by CellTiter-Glo assay. The format is functional, cell-based. Particulars: MEG-01, 72 h. In a few lines:
(§3)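 Cells were cultured with the test agent, serially diluted, for 72 h. The control received the same amount of DMSO. Cell viability was then measured, and IC50 values were taken from sensitivity curves.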
(ATP-based viability assays read luminescence as a measure of living cells.)

Assay [10] relates to CMK. Description: Antiproliferative activity against human CMK cells assessed as inhibition of cell growth measured after 72 hrs by CellTiter-Glo assay. It counts as functional, cell-based. In a few lines: as §3
Assay [11] deals with HEL. Description: Antiproliferative activity against human HEL cells assessed as inhibition of cell growth measured after 72 hrs by CellTiter-Glo assay. It counts as functional, cell-based. The method, boiled down:
as §3

The results in this text go back to ChEMBL document CHEMBL4680065, “Pharmacophore-based screening of diamidine small molecule inhibitors for protein arginine methyltransferases” (RSC Med Chem, 2021).

Sequence of Protein arginine N-methyltransferase 3 (O60678 whole entry): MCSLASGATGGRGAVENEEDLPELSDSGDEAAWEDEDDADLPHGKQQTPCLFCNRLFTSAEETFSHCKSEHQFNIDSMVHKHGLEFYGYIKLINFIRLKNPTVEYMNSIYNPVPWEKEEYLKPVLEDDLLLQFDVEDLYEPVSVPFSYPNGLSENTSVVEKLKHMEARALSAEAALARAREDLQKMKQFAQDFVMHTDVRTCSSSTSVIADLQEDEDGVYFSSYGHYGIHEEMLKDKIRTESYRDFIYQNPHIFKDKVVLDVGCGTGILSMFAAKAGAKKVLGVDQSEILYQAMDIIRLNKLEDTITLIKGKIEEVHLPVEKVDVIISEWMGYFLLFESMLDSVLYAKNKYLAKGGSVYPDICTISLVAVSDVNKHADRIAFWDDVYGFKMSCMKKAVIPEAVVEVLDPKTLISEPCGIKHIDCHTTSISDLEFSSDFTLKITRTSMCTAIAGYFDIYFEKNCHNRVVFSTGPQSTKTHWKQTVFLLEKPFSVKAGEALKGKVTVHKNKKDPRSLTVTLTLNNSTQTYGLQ
Sequence of Protein arginine N-methyltransferase 1 (Q99873 whole entry): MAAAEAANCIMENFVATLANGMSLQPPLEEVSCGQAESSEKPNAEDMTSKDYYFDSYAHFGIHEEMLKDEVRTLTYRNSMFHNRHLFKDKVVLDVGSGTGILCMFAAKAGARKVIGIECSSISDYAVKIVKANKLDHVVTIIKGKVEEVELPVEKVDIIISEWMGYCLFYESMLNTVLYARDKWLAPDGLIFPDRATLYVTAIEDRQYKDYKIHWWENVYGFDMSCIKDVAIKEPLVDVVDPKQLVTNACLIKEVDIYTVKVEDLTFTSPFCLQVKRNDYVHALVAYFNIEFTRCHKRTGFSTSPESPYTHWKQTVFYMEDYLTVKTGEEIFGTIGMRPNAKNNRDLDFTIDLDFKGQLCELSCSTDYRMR
Sequence of Protein arginine N-methyltransferase 6 (Q96LA8 whole entry, looked up): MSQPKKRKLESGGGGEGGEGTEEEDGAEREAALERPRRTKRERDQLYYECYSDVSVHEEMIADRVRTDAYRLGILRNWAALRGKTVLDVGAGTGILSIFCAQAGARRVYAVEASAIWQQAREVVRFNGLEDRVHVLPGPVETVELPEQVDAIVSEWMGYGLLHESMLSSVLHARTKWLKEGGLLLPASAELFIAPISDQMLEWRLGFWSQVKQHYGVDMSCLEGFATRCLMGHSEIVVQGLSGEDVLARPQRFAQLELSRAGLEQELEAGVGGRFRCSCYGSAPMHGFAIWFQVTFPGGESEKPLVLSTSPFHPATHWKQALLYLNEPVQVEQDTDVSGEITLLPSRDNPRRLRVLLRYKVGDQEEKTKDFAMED

Broadly, the IC50 is the concentration that gives 50% inhibition. On to `N=C(N)c1ccc(Nc2ccc(-c3cc4ccc(C(=N)N)cc4[nH]3)cc2)cc1`, for which the concentration for half-maximal inhibition (IC50) came to 2600 nM in assay [1]; 3400 nM in assay [2]; 27600 nM in assay [3]; 6800 nM in assay [4]; 23600 nM in [7]; 1030 nM in assay [9]. In addition, the half-inhibitory concentration (IC50) was determined as 1310 nM in [10] and 2270 nM in assay [11]. Besides, the results for the Activity in assay [5], in assay [6] and in assay [8] were 35.1%, 22.9% and 32.1%, respectively.
